Experimental data published in ChEMBL document CHEMBL1828575, “Design, synthesis and antiproliferative activities of biarylolefins based on polyhydroxylated and carbohydrate scaffolds” (Eur J Med Chem, 2011).

What was measured:
Format in all cases: functional
DU-145 = test: Cytotoxicity against human DU145 cells assessed as cellular growth at 10 uM after 48 hrs by SRB assay
Procedure, shortened: (§1)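 NCI60 single-dose screen of cells in RPMI 1640 with 5% FBS and 2 mM L-glutamine, preincubated 24 h at 37 °C, 5% CO₂. Cells were then exposed 48 h to compound added from DMSO stock. TCA-fixed, stained with 0.4% SRB in 1% acetic acid, dye solubilised in 10 mM Tris base and read at 515 nm. Growth is given as percent of untreated control.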

SF-268 [1] = test: Cytotoxicity against human SF268 cells assessed as cellular growth at 10 uM after 48 hrs by SRB assay
Procedure, shortened: (§2)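 NCI-60 panel lines grown in RPMI 1640 with 5% FBS and 2 mM L-glutamine. Plated at 5000–40,000 cells/well and preincubated 24 h at 37 °C, 5% CO₂, with time-zero plates fixed in TCA. Compounds, dissolved in DMSO and diluted in medium, were applied for 48 h. Cells were TCA-fixed (10% final for adherent, 16% for suspension) and stained with 0.4% SRB in 1% acetic acid. Dye was solubilised in 10 mM Tris base and read at 515 nm; growth was expressed as a percentage of untreated control.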

HL-60(TB) [2] = test: Cytotoxicity against human HL-60(TB) cells assessed as cellular growth at 10 uM after 48 hrs by SRB assay
K562 = test: Cytotoxicity against human K562 cells assessed as cellular growth at 10 uM after 48 hrs by SRB assay; procedure, shortened: as §1
SR = test: Cytotoxicity against human SR cells assessed as cellular growth at 10 uM after 48 hrs by SRB assay; procedure, shortened: as §2
NCI-H460 = test: Cytotoxicity against human NCI-H460 cells assessed as cellular growth at 10 uM after 48 hrs by SRB assay; procedure, shortened: as §2
NCI-H226 = test: Cytotoxicity against human NCI-H226 cells assessed as cellular growth at 10 uM after 48 hrs by SRB assay; procedure, shortened: as §2
SNB-75 = test: Cytotoxicity against human SNB75 cells assessed as cellular growth at 10 uM after 48 hrs by SRB assay; procedure, shortened: as §2
U-251 = test: Cytotoxicity against human U251 cells assessed as cellular growth at 10 uM after 48 hrs by SRB assay; procedure, shortened: as §2
M14 = test: Cytotoxicity against human M14 cells assessed as cellular growth at 10 uM after 48 hrs by SRB assay; procedure, shortened: as §1
UACC-257 = test: Cytotoxicity against human UACC257 cells assessed as cellular growth at 10 uM after 48 hrs by SRB assay; procedure, shortened: as §2
OVCAR-3 = test: Cytotoxicity against human OVCAR3 cells assessed as cellular growth at 10 uM after 48 hrs by SRB assay; procedure, shortened: as §2
NCI/ADR-RES = test: Cytotoxicity against human NCI/ADR-RES cells assessed as cellular growth at 10 uM after 48 hrs by SRB assay; procedure, shortened: as §2
786-0 = test: Cytotoxicity against human 786-0 cells assessed as cellular growth at 10 uM after 48 hrs by SRB assay; procedure, shortened: as §1
ACHN = test: Cytotoxicity against human ACHN cells assessed as cellular growth at 10 uM after 48 hrs by SRB assay; procedure, shortened: as §1
TK-10 = test: Cytotoxicity against human TK10 cells assessed as cellular growth at 10 uM after 48 hrs by SRB assay; procedure, shortened: as §2
UO-31 [3] = test: Cytotoxicity against human UO31 cells assessed as cellular growth at 10 uM after 48 hrs by SRB assay; procedure, shortened: as §2
KM12 = test: Antitumor activity against human KM12 cells after 48 hrs by SRB assay; details: KM12, 48 h
Procedure, shortened: (§3)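 NCI60 panel in RPMI 1640 with 5% FBS and 2 mM L-glutamine. Cells were plated at 5000–40,000/well by doubling time, held 24 h, then time-zero plates were TCA-fixed. Five concentrations (10-fold or half-log dilutions of DMSO stocks) were applied for 48 h at 37 °C, 5% CO2. Cells were fixed with cold TCA (10% final adherent, 16% suspension) and stained with 0.4% SRB. Bound dye was dissolved in 10 mM Tris and read at 515 nm. GI50, TGI and LC50 were calculated per line.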

T47D = test: Antitumor activity against human T47D cells after 48 hrs by SRB assay
Procedure, shortened: (§4)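 NCI60 panel cells grown in RPMI 1640 with 5% FBS and 2 mM L-glutamine, plated at 5000–40,000 cells/well and preincubated 24 h at 37 °C, 5% CO₂. Compound was added from DMSO at five concentrations, 10-fold or 1/2 log dilutions, then incubated 48 h.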

UO-31 [4] = test: Antitumor activity against human UO31 cells after 48 hrs by SRB assay; details: UO-31, 48 h; procedure, shortened: as §4
UACC-62 = test: Antitumor activity against human UACC62 cells after 48 hrs by SRB assay; details: UACC-62, 48 h; procedure, shortened: as §4
HL-60(TB) [5] = test: Antitumor activity against human HL-60(TB) cells after 48 hrs by SRB assay; details: HL-60, 48 h
Procedure, shortened: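 NCI60 screen: cells grown in RPMI 1640 with 5% FBS and 2 mM L-glutamine, plated at 5000–40,000 cells/well by doubling time, preincubated 24 h at 37 °C with 5% CO2. Compounds were diluted from DMSO stocks and given for 48 h, at five concentrations for dose response. A time-zero plate was TCA-fixed. Cells were TCA-fixed, stained with 0.4% SRB and read at 515 nm, with growth expressed relative to untreated controls.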

CCRF-CEM = test: Antitumor activity against human CCRF-CEM cells after 48 hrs by SRB assay; procedure, shortened: as §3
HT-29 = test: Antiproliferative activity against human HT-29 cells after 48 hrs by SRB assay; details: HT-29, 48 h; procedure, shortened: as §3
SF-268 [6] = test: Antitumor activity against human SF268 cells after 48 hrs by SRB assay; details: SF-268, 48 h; procedure, shortened: as §3
[7] = read-out: LC50 (the source's name)
[8] = read-out: pLC50 (the source's name) (converted)

COc1ccc(/C(=C2\O[C@@H]([C@H]3COC(C)(C)O3)[C@H]3OC(C)(C)O[C@@H]23)c2cc(OC)c(OC)c(OC)c2)cc1O
Activity (DU-145): 45.59% | Activity (SF-268 [1]): 37.84% | Activity (HL-60(TB) [2]): -0.37% | Activity (K562): 10.18% | Activity (SR): -13.6% | Activity (NCI-H460): 103.52% | Activity (NCI-H226): 112.98% | Activity (SNB-75): 24.26% | Activity (U-251): 61.19% | Activity (M14): 19.53% | Activity (UACC-257): 126.04% | Activity (OVCAR-3): 58.27% | Activity (NCI/ADR-RES): -10.52% | Activity (786-0): 86.28% | Activity (ACHN): 49.46% | Activity (TK-10): 116.76% | Activity (UO-31 [3]): 123.08% | GI50 (KM12): 4.1 µM | LC50 (KM12): 72.9 µM | TGI (KM12): 17.8 µM | GI50 (T47D; read-out: GI50): 63.6 µM | CC50 (T47D; [7]): > 100 µM | TGI (T47D; read-out: TGI): > 100 µM | GI50 (T47D; read-out: pGI50 (converted)): 44.7 µM | CC50 (T47D; [8]): > 100 µM | TGI (T47D; read-out: pTGI (converted)): > 100 µM | GI50 (UO-31 [4]; read-out: GI50): 21.7 µM | CC50 (UO-31 [4]; [7]): > 100 µM | TGI (UO-31 [4]; read-out: TGI): 70.4 µM | GI50 (UO-31 [4]; read-out: pGI50 (converted)): 21.9 µM | CC50 (UO-31 [4]; [8]): > 100 µM | TGI (UO-31 [4]; read-out: pTGI (converted)): 70.8 µM | GI50 (UACC-62; read-out: GI50): 22.9 µM | CC50 (UACC-62; [7]): > 100 µM | TGI (UACC-62; read-out: TGI): 57.6 µM | GI50 (UACC-62; read-out: pGI50 (converted)): 22.9 µM | CC50 (UACC-62; [8]): > 100 µM | TGI (UACC-62; read-out: pTGI (converted)): 57.5 µM | GI50 (HL-60(TB) [5]; read-out: GI50): 6.48 µM | CC50 (HL-60(TB) [5]; [7]): > 100 µM | TGI (HL-60(TB) [5]; read-out: TGI): 56.8 µM | GI50 (HL-60(TB) [5]; read-out: pGI50 (converted)): 1.62 µM | CC50 (HL-60(TB) [5]; [8]): > 100 µM | TGI (HL-60(TB) [5]; read-out: pTGI (converted)): 56.2 µM | GI50 (CCRF-CEM; read-out: GI50): 5.45 µM | CC50 (CCRF-CEM; [7]): > 100 µM | TGI (CCRF-CEM; read-out: TGI): > 100 µM | GI50 (CCRF-CEM; read-out: pGI50 (converted)): 5.5 µM | CC50 (CCRF-CEM; [8]): > 100 µM | TGI (CCRF-CEM; read-out: pTGI): > 100 µM | LC50 (50% net cell kill) (HT-29): > 100 µM | GI50 (HT-29; read-out: GI50): 4.1 µM | TGI (HT-29; read-out: TGI): 17.8 µM | GI50 (HT-29; read-out: pGI50 (converted)): 4.07 µM | CC50 (HT-29; [8]): > 100 µM | TGI (HT-29; read-out: pTGI (converted)): 17.8 µM | LC50 (concentration killing 50% of cells relative to time zero) (SF-268 [6]): > 100 µM | GI50 (SF-268 [6]; read-out: GI50): 7.96 µM | TGI (SF-268 [6]; read-out: TGI): 53.6 µM | GI50 (SF-268 [6]; read-out: pGI50 (converted)): 7.94 µM | CC50 (SF-268 [6]; [8]): > 100 µM | TGI (SF-268 [6]; read-out: pTGI (converted)): 53.7 µM
